Experimental data as given in ChEMBL document CHEMBL1157414, “Cytotoxic dihydroagarofuranoid sesquiterpenes from the seeds of Celastrus orbiculatus” (J Nat Prod, 2008).

These compounds were tested on HL-60 (assay: Cytotoxicity against human HL60 cells after 72 hrs by MTT assay). Conditions: HL-60, 72 h.
Format: functional, cell-based
Summary of the method: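 HL-60 human leukemia cells were plated in 96-well plates and exposed in triplicate to graded concentrations for 72 h. MTT was added for 4 h at 37 °C, then extraction buffer (10% SDS, 5% isobutanol, 0.01 M HCl) overnight at 37 °C. Absorbance was read at 570 nm.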
`CC(=O)O[C@H]1C[C@@H](C)[C@@]23C[C@@H](C[C@H](OC(C)=O)[C@]2(C)[C@H]1OC/C=C/c1ccccc1)C(C)(C)O3` showed an IC50 of 3.3 µM. For `CC(=O)O[C@@H]1[C@@H]2[C@@H](OC(C)=O)[C@]3(OC2(C)C)[C@H](C)CC[C@H](OC(C)=O)[C@@]3(C)[C@H]1OC(=O)c1ccccc1`, the IC50 was 6.8 µM. `CC(=O)O[C@H]1C[C@@H]2[C@@H](OC(=O)c3ccccc3)[C@]3(OC2(C)C)[C@H](C)CC[C@H](OC(=O)c2ccccc2)[C@@]13C` gave an IC50 of 2.8 µM. `CCCC(=O)O[C@@H]1[C@@H]2[C@@H](OC(C)=O)[C@]3(OC2(C)C)[C@H](C)CC[C@H](OC(=O)c2ccccc2)[C@@]3(C)[C@@H]1OC(=O)c1ccccc1` was tested, and the IC50 was 5.3 µM. In the case of `CC(=O)O[C@@H]1[C@H]2[C@@H](O)[C@@H](OC(=O)c3ccccc3)[C@]3(C)[C@@H](OC/C=C/c4ccccc4)CC[C@@H](C)[C@@]13OC2(C)C`, the IC50 is reported as 8.3 µM.

These compounds were tested on HL-60 (assay: Cytotoxicity against human HL60 cells at 10 uM after 72 hrs by MTT assay). Conditions: not given.
Format: functional
Summary of the method: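 MTT was added for 4 h at 37 °C, followed by extraction buffer (10% SDS, 5% isobutanol, 0.01 M HCl) overnight at 37 °C. Absorbance was read at 570 nm, with etoposide as positive control.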
For `CC(=O)O[C@H]1CC[C@@H](C)[C@]23OC(C)(C)[C@H](C[C@H](OC(=O)c4ccccc4)[C@]12C)[C@H]3O`, the Activity was <50%. For `CC(=O)O[C@@H]1[C@H]2[C@@H](O)[C@@H](OC(=O)c3ccccc3)[C@]3(C)[C@@H](O)CC[C@@H](C)[C@@]13OC2(C)C`, the Activity was <50%. `CC(=O)O[C@@H]1[C@H]2C[C@H](OC/C=C/c3ccccc3)[C@]3(C)[C@@H](OC(C)=O)[C@@H](O)C[C@@H](C)[C@@]13OC2(C)C` was tested, and the Activity was <50%. For `CC(=O)O[C@@H]1[C@@H]2[C@@H](OC(C)=O)[C@]3(OC2(C)C)[C@H](C)CC[C@H](OC(=O)c2ccccc2)[C@@]3(C)[C@@H]1OC(=O)c1ccccc1`, the Activity was <50%. For `CC(=O)O[C@@H]1[C@H]2[C@@H](OC(=O)c3ccccc3)[C@H](OC(=O)c3ccccc3)[C@]3(C)[C@@H](OC(=O)c4ccccc4)CC[C@@H](C)[C@@]13OC2(C)C`, the Activity was <50%. `CC(=O)O[C@H]1C[C@](C)(O)[C@@]23C[C@@H](C[C@H](OC(=O)/C=C/c4ccccc4)[C@]2(C)[C@H]1OC(C)=O)C(C)(C)O3` was tested, and the Activity was <50%. `C[C@@H]1CC[C@H](OC(=O)c2ccccc2)[C@@]2(C)[C@H](OC(=O)c3ccccc3)[C@H](OC(=O)c3ccccc3)[C@@H]3[C@@H](O)[C@]12OC3(C)C` was tested, and the Activity was <50%. With `CC(=O)O[C@@H]1[C@H]2C[C@H](OC/C=C/c3ccccc3)[C@]3(C)[C@@H](OC(C)=O)[C@@H](OC(=O)c4ccccc4)C[C@@H](C)[C@@]13OC2(C)C` the Activity was <50%. For `CC(=O)O[C@H]1CC[C@@H](CO)[C@]23OC(C)(C)[C@H](C[C@H](OC(=O)c4ccccc4)[C@]12C)[C@H]3OC(=O)c1ccccc1`, the Activity was <50%. `CC(=O)O[C@@H]1[C@@H]2[C@@H](OC(C)=O)[C@]3(OC2(C)C)[C@H](C)CC[C@H](O)[C@@]3(C)[C@@H]1OC(=O)c1ccccc1` was tested, and the Activity was <50%.
